Laboratory results taken from ChEMBL document CHEMBL1926642, “Relevance of the C-5 position to schweinfurthin induced cytotoxicity” (2011).

Tests used:
Format in all cases: functional
CCRF-CEM = experiment: Growth inhibition of human CCRF-CEM cells after 48 hrs by sulforhodamine B assay
HL-60(TB) = experiment: Growth inhibition of human HL-60(TB) cells after 48 hrs by sulforhodamine B assay; settings: HL-60, 48 h
Outline: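 Run in the NCI 60 cell-line screen as the full 5-dose assay that follows initial single-dose testing; GI50 is read from the dose series.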

K562 = experiment: Growth inhibition of human K562 cells after 48 hrs by sulforhodamine B assay; settings: K562, 48 h
MOLT-4 = experiment: Growth inhibition of human MOLT4 cells after 48 hrs by sulforhodamine B assay; settings: MOLT-4, 48 h
RPMI-8226 = experiment: Growth inhibition of human RPMI8226 cells after 48 hrs by sulforhodamine B assay; settings: RPMI-8226, 48 h
EKVX = experiment: Growth inhibition of human EKVX cells after 48 hrs by sulforhodamine B assay
HOP-62 = experiment: Growth inhibition of human HOP62 cells after 48 hrs by sulforhodamine B assay; settings: HOP-62, 48 h
NCI-H226 = experiment: Growth inhibition of human NCI-H226 cells after 48 hrs by sulforhodamine B assay; settings: NCI-H226, 48 h
NCI-H23 = experiment: Growth inhibition of human NCI-H23 cells after 48 hrs by sulforhodamine B assay; settings: NCI-H23, 48 h
NCI-H322M = experiment: Growth inhibition of human NCI-H322M cells after 48 hrs by sulforhodamine B assay
NCI-H460 = experiment: Growth inhibition of human NCI-H460 cells after 48 hrs by sulforhodamine B assay; settings: NCI-H460, 48 h
HCC 2998 = experiment: Growth inhibition of human HCC2998 cells after 48 hrs by sulforhodamine B assay; settings: HCC 2998, 48 h
HCT-116 = experiment: Growth inhibition of human HCT116 cells after 48 hrs by sulforhodamine B assay; settings: HCT-116, 48 h
HCT-15 = experiment: Growth inhibition of human HCT15 cells after 48 hrs by sulforhodamine B assay; settings: HCT-15, 48 h
KM12 = experiment: Growth inhibition of human KM12 cells after 48 hrs by sulforhodamine B assay; settings: KM12, 48 h
SF-295 = experiment: Growth inhibition of human SF295 cells after 48 hrs by sulforhodamine B assay; settings: SF-295, 48 h
U-251 = experiment: Growth inhibition of human U251 cells after 48 hrs by sulforhodamine B assay; settings: U-251, 48 h
SK-MEL-2 = experiment: Growth inhibition of human SK-MEL-2 cells after 48 hrs by sulforhodamine B assay; settings: SK-MEL-2, 48 h
SK-MEL-5 = experiment: Growth inhibition of human SK-MEL-5 cells after 48 hrs by sulforhodamine B assay; settings: SK-MEL-5, 48 h
IGROV-1 = experiment: Growth inhibition of human IGROV1 cells after 48 hrs by sulforhodamine B assay; settings: IGROV-1, 48 h
OVCAR-3 = experiment: Growth inhibition of human OVCAR3 cells after 48 hrs by sulforhodamine B assay; settings: OVCAR-3, 48 h
OVCAR-4 = experiment: Growth inhibition of human OVCAR4 cells after 48 hrs by sulforhodamine B assay; settings: OVCAR-4, 48 h
OVCAR-5 = experiment: Growth inhibition of human OVCAR5 cells after 48 hrs by sulforhodamine B assay; settings: OVCAR-5, 48 h
OVCAR-8 = experiment: Growth inhibition of human OVCAR8 cells after 48 hrs by sulforhodamine B assay; settings: OVCAR-8, 48 h
SK-OV-3 = experiment: Growth inhibition of human SKOV3 cells after 48 hrs by sulforhodamine B assay; settings: SK-OV-3, 48 h
CAKI-1 = experiment: Growth inhibition of human Caki1 cells after 48 hrs by sulforhodamine B assay; settings: CAKI-1, 48 h
SN12C = experiment: Growth inhibition of human SN12C cells after 48 hrs by sulforhodamine B assay
TK-10 = experiment: Growth inhibition of human TK10 cells after 48 hrs by sulforhodamine B assay; settings: TK-10, 48 h
UO-31 = experiment: Growth inhibition of human UO31 cells after 48 hrs by sulforhodamine B assay; settings: UO-31, 48 h
MDA-MB-231 = experiment: Growth inhibition of human MDA-MB-231/ATCC cells after 48 hrs by sulforhodamine B assay; settings: MDA-MB-231, 48 h
[1] = Growth inhibition of human Hs 578T cells after 48 hrs by sulforhodamine B assay
T47D = experiment: Growth inhibition of human T47D cells after 48 hrs by sulforhodamine B assay
[2] = read-out: pLC50 (the source's name) (converted)

With `COCOc1cc(/C=C/c2cc(CO)c3c(c2)C[C@@H]2C(C)(C)[C@H](O)CC[C@@]2(C)O3)cc(OC)c1C/C=C(\C)CCC=C(C)C` the GI50 (CCRF-CEM) was 1.02 µM, the LC50 (CCRF-CEM) was > 100 µM and the TGI (CCRF-CEM; read-out: pTGI (converted)) was > 100 µM. The GI50 (HL-60(TB)) was 0.661 µM, the CC50 (HL-60(TB); [2]) was > 100 µM and the TGI (HL-60(TB); read-out: pTGI (converted)) was 33.9 µM. The GI50 (K562) was 2.51 µM, the LC50 (K562) was > 100 µM and the TGI (K562; read-out: pTGI (converted)) was 28.8 µM. The GI50 (MOLT-4) was 0.398 µM, the LC50 (MOLT-4) was > 100 µM and the TGI (MOLT-4; read-out: pTGI (converted)) was > 100 µM. For the same compound, the GI50 (RPMI-8226) was 0.479 µM, the LC50 (RPMI-8226) was > 100 µM and the TGI (RPMI-8226; read-out: pTGI (converted)) was > 100 µM. The GI50 (EKVX) was 4.47 µM, the LC50 (50% lethal concentration) (EKVX) was > 100 µM and the TGI (EKVX; read-out: pTGI (converted)) was 83.2 µM. For the same compound, the GI50 (HOP-62) was 0.537 µM, the LC50 (HOP-62) was 64.6 µM and the TGI (HOP-62; read-out: pTGI (converted)) was 11 µM. It also gave a GI50 (NCI-H226) of 14.5 µM, an LC50 (NCI-H226) of 64.6 µM and a TGI (NCI-H226; read-out: pTGI (converted)) of 30.2 µM. It also gave a GI50 (NCI-H23) of 4.17 µM, an LC50 (NCI-H23) of 74.1 µM and a TGI (NCI-H23; read-out: pTGI (converted)) of 24.5 µM. For the same compound, the GI50 (NCI-H322M) was 22.4 µM, the LC50 (NCI-H322M) was > 100 µM and the TGI (NCI-H322M; read-out: pTGI (converted)) was 91.2 µM. The GI50 (NCI-H460) was 0.871 µM, the LC50 (concentration killing 50% of cells) (NCI-H460) was > 100 µM and the TGI (NCI-H460; read-out: pTGI (converted)) was > 100 µM. It also gave a GI50 (HCC 2998) of 10.7 µM, an LC50 (HCC 2998) of 70.8 µM and a TGI (HCC 2998; read-out: pTGI (converted)) of 27.5 µM. The GI50 (HCT-116) was 3.47 µM, the LC50 (HCT-116) was 45.7 µM and the TGI (HCT-116; read-out: pTGI (converted)) was 18.2 µM. The GI50 (HCT-15) was 1.35 µM, the LC50 (HCT-15) was 81.3 µM and the TGI (HCT-15; read-out: pTGI (converted)) was 10.2 µM. The GI50 (KM12) was 4.27 µM, the LC50 (KM12) was 57.5 µM and the TGI (KM12; read-out: pTGI (converted)) was 21.4 µM. For the same compound, the LC50 (SF-295) was 33.9 µM, the GI50 (SF-295; read-out: GI50) was 0.15 µM and the GI50 (SF-295; read-out: pGI50 (converted)) was 0.151 µM. The TGI (SF-295; read-out: pTGI (converted)) was 0.501 µM, the GI50 (U-251) was 0.275 µM and the LC50 (U-251) was 53.7 µM. The TGI (U-251; read-out: pTGI (converted)) was 15.5 µM, the GI50 (SK-MEL-2) was 17.8 µM and the LC50 (SK-MEL-2) was > 100 µM. For the same compound, the TGI (SK-MEL-2; read-out: pTGI (converted)) was 66.1 µM, the GI50 (SK-MEL-5) was 2.24 µM and the LC50 (SK-MEL-5) was 40.7 µM. The TGI (SK-MEL-5; read-out: pTGI (converted)) was 12.3 µM, the GI50 (IGROV-1) was 15.8 µM and the LC50 (IGROV-1) was > 100 µM. The TGI (IGROV-1; read-out: pTGI (converted)) was > 100 µM, the GI50 (OVCAR-3) was 12.6 µM and the LC50 (OVCAR-3) was 60.3 µM. The TGI (OVCAR-3; read-out: pTGI (converted)) was 27.5 µM, the GI50 (OVCAR-4) was 7.24 µM and the LC50 (OVCAR-4) was > 100 µM. The TGI (OVCAR-4; read-out: pTGI (converted)) was 44.7 µM, the GI50 (OVCAR-5) was 6.61 µM and the LC50 (OVCAR-5) was > 100 µM. It also gave a TGI (OVCAR-5; read-out: pTGI (converted)) of 41.7 µM, a GI50 (OVCAR-8) of 11 µM and an LC50 (OVCAR-8) of 77.6 µM. For the same compound, the TGI (OVCAR-8; read-out: pTGI (converted)) was 29.5 µM, the GI50 (SK-OV-3) was 19.5 µM and the LC50 (SK-OV-3) was > 100 µM. For the same compound, the TGI (SK-OV-3; read-out: pTGI (converted)) was 81.3 µM, the GI50 (CAKI-1) was 0.813 µM and the LC50 (CAKI-1) was > 100 µM. It also gave a TGI (CAKI-1; read-out: pTGI (converted)) of 15.1 µM, a GI50 (SN12C) of 6.61 µM and an LC50 (SN12C) of 58.9 µM. For the same compound, the TGI (SN12C; read-out: pTGI (converted)) was 22.4 µM, the GI50 (TK-10) was 15.8 µM and the LC50 (TK-10) was > 100 µM. For the same compound, the TGI (TK-10; read-out: pTGI (converted)) was 41.7 µM, the GI50 (UO-31) was 0.501 µM and the LC50 (UO-31) was 93.3 µM. For the same compound, the TGI (UO-31; read-out: pTGI (converted)) was 15.1 µM, the GI50 (MDA-MB-231) was 1.62 µM and the CC50 (MDA-MB-231; [2]) was 57.5 µM. The TGI (MDA-MB-231; read-out: pTGI (converted)) was 14.5 µM, the GI50 [1] was 0.55 µM and the CC50 [1, 2] was > 100 µM. For the same compound, the TGI ([1]; read-out: pTGI (converted)) was > 100 µM, the GI50 (T47D) was 11.5 µM and the LC50 (T47D) was > 100 µM. The TGI (T47D; read-out: pTGI (converted)) was 49 µM.
